Tests used:
[1] = Short-term stability of stock solutions at room temperature; format: physicochemical; details: stock solution in methanol, room temperature for 6 hours
Method in brief: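 Stock solutions (2.0 mg·mL−1 in methanol) of each analyte and the taxol internal standard were held 6 hours at room temperature and then assayed by the validated HPLC–MS/MS method. A deviation within ±15% was taken as stable.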

[2] = Pharmacokinetics study in rats after oral administration of HQCF extract; format: in vivo, rat; details: for AUC(0-inf) / AUC(0-t) / Cmax / Tmax / half-life: male, Sprague-Dawley, rat, plasma, po, 1526.5 mg/kg; for shape of the plasma concentration–time curve: rats, after HQCF extract administration
Method in brief: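 Male Sprague–Dawley rats (200 ± 20 g), acclimatised 7 days, fasted 12 h; n = 6 given extract water solution (0.2 g·mL−1) by gavage. Blood (~250 µL) from ophthalmic vein at 0–24 h; plasma spun at 16,060 × g, 10 min, 4°C. Plasma protein-precipitated with taxol internal standard; C18 gradient HPLC–ESI-MS/MS in SRM mode. Non-compartmental analysis; mean ± SD.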

[3] = Stability of QC samples of the analytes in rat plasma; format: in vitro ADME; details: storage conditions of Table 5
Method in brief: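 Rat plasma QC samples at low, middle and high levels (n = 6 each) were held 4 h at room temperature, 24 h at 4°C, three freeze/thaw cycles (−80°C to room temperature) or 45 days at −80°C. Samples were protein-precipitated with taxol internal standard and run by HPLC–MS/MS SRM. A deviation within ±15% was taken as stable.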

Row | Stock solution stability, accuracy [1] [%] | AUC(0-inf) [2] [ng·h/mL] | AUC(0-t) [2] [ng·h/mL] | Cmax [2] [ng/mL] | Tmax [2] [h] | half-life [2] [h] | shape of the plasma concentration–time curve [2] | Degradation in rat plasma under different experimental conditions [3] | Compound
1 | 102.4 | – | – | – | – | – | – | – | CC(=O)O[C@H]1C(=O)[C@@]2(C)[C@H]([C@H](OC(=O)c3ccccc3)[C@]3(O)C[C@H](OC(=O)[C@H](O)[C@@H](NC(=O)c4ccccc4)c4ccccc4)C(C)=C1C3(C)C)[C@]1(OC(C)=O)CO[C@@H]1C[C@@H]2O [IS, Taxol, reference compound]
2 | 90.2 | 1830 ± 416 | 1680 ± 342 | 247 ± 32.3 | 1.5 ± 0.4 | 6.28 ± 2.5 | double-peak absorption phases | no significant degradation | COc1ccc(-c2coc3cc(O)ccc3c2=O)cc1O [CA, calycosin]
3 | 105.4 | 762 ± 281 | 410 ± 92.3 | 117 ± 31.5 | 1.2 ± 0.6 | 6.94 ± 2.8 | double-peak absorption phases | no significant degradation | C[C@@]12C[C@@]3(O)O[C@@H](O1)[C@]1(COC(=O)c4ccccc4)[C@H]3C[C@@]12O[C@@H]1O[C@H](CO)[C@@H](O)[C@H](O)[C@H]1O [PA, paeoniflorin]

From publication PMC7686626 (The Journal of International Medical Research, 2020)
